hERG rescue – hERG rescue from dofetilide block, primary screen, cell-based, CHO-hERG, FluxOR thallium flux, dofetilide IC70. Voltage-gated inwardly rectifying potassium channel KCNH2 (Homo sapiens), Q12809. dofetilide IC70 present. activation (rescue from dofetilide block), less the hit threshold, % at 10 µM. 310,000 compounds, 0.51% hits. AID 1511, 2009;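 active means activation above the mean of controls blocked by dofetilide plus 5 SD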;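 further: thallium influx through hERG after potassium depolarization seen as dye fluorescence rise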
KCNQ1 inh – inhibitors of human KCNQ1 channel, primary screen, cell-based, thallium flux, high-throughput; CHO-K1 KCNQ1, FluxOR thallium flux fluorescence; active compounds read high; B-score at 10 µM; 310,000 compounds, 1.3% hits; AID 2642, 2010;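 active means compounds whose thallium flux B-score, printed positive for inhibition, exceeds three library SD while starting fluorescence stays within three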;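 further: channel opened by potassium depolarization with thallium stimulus after 20 min compound exposure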
KCNK9 block – KCNK9 potassium channel inhibitors, primary screen, HEK293 cells, thallium flux. 310,000 compounds, 1.2% hits. B-score at 10 µM. FluxOR thallium flux fluorescence; active compounds read low;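 active means ratio B-score over 3 SD below the library mean, with starting fluorescence within 5 SD of its mean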;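 further: negative B-score means less thallium flux so channel inhibition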
KCNK3 block – human KCNK3 channel inhibitors, primary screen, CHO cells, FluxOR thallium flux, B-score; FluxOR fluorescence; active compounds read low; B-score at 10 µM; 340,000 compounds, 0.84% hits; Potassium channel subfamily K member 3 (Homo sapiens), O14649;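 active means B-score under library mean minus 4 SD, starting fluorescence ratio at most library mean plus 5 SD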;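 further: more negative B-score means stronger inhibition of thallium flux through KCNK3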
Target sequence (O14649 whole entry, looked up): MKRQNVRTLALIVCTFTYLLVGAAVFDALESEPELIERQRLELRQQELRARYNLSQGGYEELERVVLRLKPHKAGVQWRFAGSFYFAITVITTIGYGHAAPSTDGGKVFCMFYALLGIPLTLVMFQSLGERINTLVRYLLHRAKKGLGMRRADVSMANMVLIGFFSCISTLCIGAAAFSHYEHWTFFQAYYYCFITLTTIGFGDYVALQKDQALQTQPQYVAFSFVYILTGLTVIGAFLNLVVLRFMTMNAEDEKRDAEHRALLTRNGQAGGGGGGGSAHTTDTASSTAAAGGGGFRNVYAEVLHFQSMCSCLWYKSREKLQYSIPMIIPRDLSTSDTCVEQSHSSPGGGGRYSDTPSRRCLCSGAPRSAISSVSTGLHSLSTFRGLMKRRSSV
Kir21 inh – inhibitors of mouse Kir2.1 inward-rectifier potassium channel. HEK293-Kir2.1, FluxOR thallium flux fluorescence; active compounds read low. 310,000 compounds, 0.85% hits. AID 1672, 2009. B-score at 10 µM. Inward rectifier potassium channel 2 (Mus musculus), P35561;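 active means fluorescence ratio B-score at or below minus 3 SD of library scores, with starting-brightness B-score within 2 SD, cut at about -4.2 in these data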;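 further: channel flux triggered by added potassium and thallium sulfate stimulus; B-score of peak minus minimum fluorescence over baseline after thallium stimulus; more negative B-score means stronger Kir2.1 block with less thallium influx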
KCNQ1 pot – potentiators or activators of KCNQ1 channel, primary screen, cell-based, thallium flux, high-throughput | Potassium voltage-gated channel subfamily KQT member 1 (Homo sapiens), P51787 | CHO-K1 KCNQ1, thallium flux FluxOR fluorescence; active compounds read high | B-score at 10 µM | 310,000 compounds, 0.35% hits | AID 2648, 2010;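 active means fluorescence ratio B-score, a plate-corrected score, at least three library SD, with initial intensity B-score within 5 SD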
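Schedule – 37 °C overnight plating, 90-min dark dye load, 20-min compound pretreatment · System – stable KCNQ1 CHO-K1 line · Probe or stimulus – thallium- and potassium-containing depolarizing buffer · Measured by – kinetic FluxOR fluorescence, 10 s baseline plus 110 s post-stimulus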
KCNK9 block conf – KCNK9 potassium channel inhibitors, confirmation, HEK293 cells, thallium flux, duplicate; FluxOR thallium flux fluorescence; shares compounds with KCNK9 block; AID 492992, 2010; 4,900 compounds, 43% hits; inhibition, % at 10 µM;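 active means thallium signal inhibited by more than 5 SD of the compound-free buffer control wells, on both duplicate plates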
Kir2-1 spec – mouse Kir2.1 channel inhibition, confirmation, selectivity assay for KCNK9 modulator project, cell-based, HEK293, thallium flux. shares compounds with KCNK9 block. Kir2.1 cells, FluxOR thallium flux fluorescence. inhibition, % at 10 µM. 4,900 compounds, 4% hits;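 active means thallium signal drop more than 5 SD beyond the mean of the no-compound control wells, seen in both duplicate plates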;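 further: signal is fluorescence rise after thallium addition divided by baseline fluorescence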
HEK293 Tl ctr – thallium flux in non-induced HEK293 cells, confirmation, counter-screen for KCNK9 inhibitor project, cell-based, second counter screen, non-induced KCNK9-HEK293 | inhibition, % at 10 µM | 4,900 compounds, 40% hits | FluxOR thallium flux | shares compounds with KCNK9 block;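 active means thallium signal drop beyond 5 SD of the untreated control mean, on both duplicate plates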
Hits are given with their value; . = inactive; / = not tested or not shown. Hits are enriched below; roughly 3.8% of the tested compounds scored in any of these assays.

SMILES	hERG rescue	KCNQ1 inh	KCNK9 block	KCNK3 block	Kir21 inh	KCNQ1 pot	KCNK9 block conf	Kir2-1 spec	HEK293 Tl ctr
Nc1[nH]c(=O)[nH]c(=O)c1N=Cc1ccccc1	/	/	/	.	/	/	/	/	/
COc1ccc(CCC(C)NCc2ccc(C(F)(F)F)cc2)cc1 (stereo not drawn)	.	.	.	.	.	.	/	/	/
COc1cc(C)ccc1OCC(=O)OCC(=O)NCC1CCCCC1	/	/	/	.	/	/	/	/	/
CCOC(=O)c1c(-c2ccc(-c3ccccc3)cc2)csc1NC(=O)CNCCN(C)C	.	6	-10	.	.	.	57%	32%	29%
Cc1ccc(C(=O)NCCc2cccc(Cl)c2)cc1[N+](=O)[O-]	.	.	.	.	.	.	.	.	.
CCCC[C@H]1COCCS(=O)(=O)N1Cc1ccc(Br)cc1	.	.	-8.32	.	.	.	37.0%	.	42.5%
COc1cccc(NC(=O)C(Sc2nnc(Nc3ccccc3C)s2)c2ccccc2)c1 (stereo not drawn)	.	.	-9.09	.	.	.	.	.	38.5%
CCN1/C(=C/c2ccc3ccccc3[n+]2CC)C=Cc2ccccc21	.	13	-18	-9	-13	.	86%	94%	59%
CCOC(=O)c1cc2c(ccn2C)n1Cc1ccc(C#N)cc1	.	.	-8.33	.	.	.	37.0%	.	30.5%
COc1ccc(CCNc2nc(-c3ccncc3)cs2)cc1OC	.	.	.	.	.	.	/	/	/
Cc1ccc(-c2csc(N(CC3CCCO3)C(=O)c3ccco3)n2)cc1 (stereo not drawn)	.	.	-8.59	.	.	.	43.0%	.	33.5%
CCc1ccc(C(=O)COC(=O)c2cc([N+](=O)[O-])ccc2N2CCOCC2)cc1	.	.	.	.	.	.	/	/	/
C=C(C)C(=O)OCC(=O)NCc1ccccc1	.	.	.	.	.	.	/	/	/
CCC(c1nnnn1Cc1cccs1)N1CCN(c2nc3ccccc3s2)CC1 (stereo not drawn)	.	.	-11	.	.	.	30%	.	.
Cc1ccc(NC(=O)N(Cc2ccco2)Cc2cc3cc(C)cc(C)c3nc2Cl)cc1	.	.	.	/	.	.	/	/	/
CS(=O)(=O)N(CC(=O)NCCSc1ccccn1)c1ccc(F)cc1	.	.	.	.	.	.	/	/	/
COc1ccc2c(C)c(C(=O)N3CCN(Cc4ccccc4)CC3)oc2c1	.	.	.	.	.	.	.	.	.
COc1cc(OC)cc(C(=O)Nn2c(C)nc3ccccc3c2=O)c1	.	.	.	.	.	.	/	/	/
Cc1ccc[n+](CC(=O)c2ccc(Br)cc2)c1C	.	.	.	.	.	.	/	/	/
O=C(CSc1nc(=O)n2ccccc2n1)NCc1ccc(F)cc1	.	.	.	.	.	.	/	/	/
c1ccc2sc(SCSc3nc4ccccc4s3)nc2c1	.	.	-13	.	.	.	72%	.	38%
Cc1nnc(NC(=O)CN2CCN(Cc3ccccc3)CC2)s1	.	.	.	.	.	.	/	/	/
Cc1cccc(NC(=O)C2CCN(S(=O)(=O)c3ccc4c(c3)NC(=O)CO4)CC2)c1	.	.	.	.	.	.	/	/	/
Cc1cc(C(=O)N2CCc3ccccc3C2)c(C)o1	/	/	/	.	/	/	/	/	/
CC(=O)c1cn(CC(=O)Nc2ccc(C)cc2C)c2ccccc12	.	.	.	.	.	.	/	/	/
SMILES	hERG rescue	KCNQ1 inh	KCNK9 block	KCNK3 block	Kir21 inh	KCNQ1 pot	KCNK9 block conf	Kir2-1 spec	HEK293 Tl ctr
Cc1ccccc1COc1ccc(/C=N/NC(=O)c2nnn(-c3nonc3N)c2CN2CCC(C)CC2)cc1	.	.	.	.	.	.	.	.	.
CCc1nnc(SCC(=O)NC2CCCC2)nc1CC	.	.	.	.	.	.	/	/	/
Cc1cc(C)c(S(=O)(=O)NCc2cccs2)cc1C	.	.	.	.	.	.	/	/	/
O=c1c2cc(Cl)ccc2nc(-c2ccccc2Cl)n1O	.	.	.	.	.	.	/	/	/
COc1ccccc1NC(=S)N1CCC(C(=O)c2ccc(F)cc2)CC1	.	.	.	.	.	.	/	/	/
C=CCC1(CC=C)CCCN1C(=O)c1cc(COc2cccc(C(F)(F)F)c2)on1	.	.	.	.	.	.	.	.	.
Clc1ccc(CSc2snnc2-c2ccccc2)c(Cl)c1	.	7	.	.	.	.	.	.	25%
COc1ccc(C(=O)Nc2ccc3c(c2)nc(CN2CCCC2)n3C)cc1	.	.	.	.	.	.	/	/	/
Cc1ccc(OCc2cc(C(=O)NC(C)Cc3cnccn3)no2)cc1C (stereo not drawn)	.	.	.	.	.	.	/	/	/
CCN1C(=O)[C@H]2[C@@H](c3ccc(C)cc3)N3C(=O)N(c4ccc(OC)cc4)C(=O)[C@@]3(CC)[C@H]2C1=O	.	.	.	.	.	.	/	/	/
Cc1c(CCC(=O)O)c(=O)oc2cc3oc4c(c3cc12)CCCC4	.	.	.	.	.	.	.	.	.
CCOc1ccc(S(=O)(=O)N2CCCC(C(=O)NC3CCCC3)C2)cc1 (stereo not drawn)	.	.	.	.	.	.	/	/	/
COc1ccc(C(C(=O)NC2CCCC2)N(C(=O)c2ccco2)c2cc3c(cc2C(C)=O)OCO3)cc1 (stereo not drawn)	.	.	.	.	.	.	/	/	/
C=CCOC(=O)C1=C(C)NC(SCC(N)=O)=C(C#N)C1c1ccc(C)cc1 (stereo not drawn)	.	.	.	.	.	.	/	/	/
Cc1ccc(S(=O)(=O)N(C)C)cc1NC(=O)CN1CCN(Cc2ccccc2)CC1	.	.	.	.	.	.	/	/	/
COc1cccc(Cn2cnc3c(NS(=O)(=O)c4cccc(Cl)c4Cl)c(C)c(C)cc32)c1	.	.	-12.6	.	.	.	72.0%	.	.
O=S(=O)(c1cccc(S(=O)(=O)N2CCCC2)c1)c1cccc(S(=O)(=O)N2CCCC2)c1	.	.	-9.2	.	.	.	54%	.	.

Screens (PubChem)
